Data as given in article PMC7012720 (Journal of inorganic biochemistry, 2019).
Where “and” joins values, the source holds several entries; their conditions need not be identical. Equal entries are not always repeated. Where two headings read alike, the source gives them in different places.

Columns and labels:
Log = assay type: physicochemical; conditions: for Estimated Log(Do/w) of protonation state: best fit of Figures 2–4, error +/− 0.2
Summary of the method: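 Modified shake-flask method in the dark, using 0.1 M acetate (pH 4.00–5.25) or 0.1 M phosphate (pH 5.8–8.0) buffer. Octanol and buffer were mutually pre-saturated for 24 h. Test compound (200 μM) in buffer-saturated octanol was stirred 1:1 with octanol-saturated buffer for 24 h at ambient temperature. The filtered aqueous phase was quantified by UV-Vis. logD = log([Ru]org/[Ru]aq), quadruplicate mean. Per-species values were fitted from pKa-based fractions.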

[1] = Mole fractions of protonation states calculated from pKa values; assay type: physicochemical
[2] = standard deviation in parenthesis; cited from earlier work
MDA-MD-231 (breast CSC) = conditions: cited from earlier work
MCF7 (breast cancer) = conditions: cited from earlier work
MCF10A (normal) = conditions: cited from earlier work
HeLa (cervical cancer) = conditions: cited from earlier work
[3] = read-out: IC50 light, irradiation for one hour with blue light (450 nm)

- Estimated Log(Do/w) of protonation state (Log; Acidic Form (XA)): −0.1
- Estimated Log(Do/w) of protonation state (Log; Basic Form (XB)): 1.6
- Estimated Log(Do/w) of protonation state (Log; Monoprotic Acid): 0.9
- Increase of Log(Do/w) from acidic form (XA) to basic form (XB) (Log; orders of magnitude / log units, listed as 1): ~ 1.7 and 1.7
- Log(Do/w) (Log; pH 4.00, 0.1M Acetate Buffer): 0.04(3)
- Log(Do/w) (Log; pH 5.00, 0.1M Acetate Buffer): 0.11(2)
- Log(Do/w) (Log; pH 6.00, 0.1M Phosphate Buffer): 0.57(2)
- Log(Do/w) (Log; pH 6.60, 0.1M Phosphate Buffer): 1.10(2)
- Log(Do/w) (Log; pH 7.00, 0.1M Phosphate Buffer): 1.18(1)
- Log(Do/w) (Log; pH 7.40, 0.1M Phosphate Buffer): 1.36(1)
- Log(Do/w) (Log; pH 8.00, 0.1M Phosphate Buffer): 1.39(2)
- Proportion of monoprotic species ([1]; pH 6.0 to 6.6): 80–83%
- Mole fraction of acidic form (XA) ([1]; pH 7.4): ~0.003
- Mole fraction of monoprotic species ([1]; pH 7.4): ~0.42
Substance: [(bipy)2Ru(6,6’-dhbp)]^2+ [Compound 1A]
- pKa1 [2]: 5.26
- pKa2 [2]: 7.27
- pKa avg [2]: 6.3
- PI (phototoxicity index, IC50 dark / IC50 light) (MDA-MD-231 (breast CSC); MDA-MD-231): 3.5
- IC50 (MDA-MD-231 (breast CSC); read-out: IC50 dark, MDA-MD-231, dark): 1010 µM
- IC50 (MDA-MD-231 (breast CSC); read-out: IC50 light, MDA-MD-231, irradiation for one hour with blue light (450 nm)): 290 µM
- PI (phototoxicity index, IC50 dark / IC50 light) (MCF7 (breast cancer); MCF7): ~1
- IC50 (MCF7 (breast cancer); read-out: IC50 dark, MCF7, dark): > 500 µM
- IC50 (MCF7 (breast cancer); read-out: IC50 light, MCF7, irradiation for one hour with blue light (450 nm)): > 500 µM
- PI (phototoxicity index, IC50 dark / IC50 light) (MCF10A (normal)): >2.4
- IC50 (MCF10A (normal); read-out: IC50 dark, dark): > 500 µM
- IC50 (MCF10A (normal); [3]): 210 µM
- PI (phototoxicity index, IC50 dark / IC50 light) (HeLa (cervical cancer)): 0.73
- IC50 (HeLa (cervical cancer); read-out: IC50 dark, dark): 148 µM
- IC50 (HeLa (cervical cancer); [3]): 202 µM
